Measured values taken from article PMC6457131 (AIDS (London, England), 2019).
“Also recorded” adds a separate entry of the source.

Experiments:
EcoHIV-infected mice [1] = conditions: cited from earlier work
EcoHIV-infected mice [2] = test: Radial arm water maze; assay type: in vivo, C57BL/6J mice
[3] = Intranasal insulin pharmacokinetics in plasma, CSF and cortex; assay type: in vivo, C57BL/6 mice
[4] = tested on: MAP2 and NeuN in CA1 and CA3 regions of the hippocampus; test: Hippocampal neuronal integrity by MAP2/NeuN immunofluorescence staining; assay type: in vivo, mice
Method in brief: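 Brains came from 3 mice per variable after behavioural testing. After perfusion, frozen sections were immunostained for MAP2 (dendrites) and NeuN (neuronal nuclei) and imaged by confocal microscopy. Fluorescence was quantified in hippocampal CA1 and CA3.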

[5] = tested on: neuronal function and metabolism-related genes in the brain; assay type: in vivo, mice; conditions: intranasal insulin daily for 9 days
[6] = intranasal 2.4 IU; cited from earlier work
EcoHIV-infected mice [7] = test: Contextual fear conditioning; assay type: in vivo; conditions: 129x1/SvJ mice, 1 month after infection, during intranasal insulin treatment
EcoHIV = EcoHIV burdens in spleen cells and brain by quantitative PCR; assay type: in vivo, mice
[8] = intranasal 2.4 IU/mouse, uninfected mice, n = 3-8/group, observed value, ELISA
[9] = intranasal 2.4 IU/mouse, converted with 1 μIU/ml = 0.14 pmol/l
[10] = intranasal insulin daily for 9 days, QPCR

Compound: [N-]=[N+]=CC(=O)CC[C@H](N)C(=O)O [6-diazo-5-oxo-L-norleucine]
- EcoHIV virus replication (EcoHIV-infected mice [1]): but not virus replication
- murine NCI caused by EcoHIV (EcoHIV-infected mice [1]): can be prevented

Compound: Human insulin
- RAWM visible platform latency (mobility, vision, motivation) (EcoHIV-infected mice [2]; all mouse groups, intranasal insulin daily for 9 days): performed equally well
- day of RAWM testing at which maximum effect on working memory was reached (EcoHIV-infected mice [2]; infected mice, daily retention trial): ≤ 5 days
- NCI in RAWM, 3 months after infection (EcoHIV-infected mice [2]; intranasal 2.4 IU/mouse daily for 9 days, started 3 months after EcoHIV infection): completely reversed; also recorded: fully reversible
- RAWM performance of infected animals after treatment cessation (EcoHIV-infected mice [2]; last 3-day average, compared with infected, continually treated animals): dramatically worsened
- cortex insulin level above baseline ([3]; for 3 h following intranasal 2.4 IU/mouse): more than 10 fold
- duration of therapeutic intracerebral insulin concentrations ([3]; intranasal 2.4 IU/mouse): 2 to 3 h
- time by which insulin cleared to baseline, cortex ([3]; intranasal 2.4 IU/mouse): ≤ 6 h
- time by which insulin cleared to baseline, plasma ([3]; intranasal 2.4 IU/mouse): ≤ 6 h
- time by which insulin cleared, CSF ([3]; intranasal 2.4 IU/mouse): ≤ 3 h
- Cmax, CSF [3, 8]: 17 μIU/ml
- Cmax, plasma [3, 8]: 11.7 μIU/ml
- Tmax, CSF [3, 8]: 1 h
- Cmax, CSF [3, 9]: 2.38 pmol/L
- Cmax, cortex [3, 9]: 7.42 pM
- Cmax, plasma [3, 9]: 1.64 pmol/L
- half-life of insulin in cerebrospinal fluid ([3]; intranasal administration to mice): about 2 h
- NeuN staining of neuronal cell bodies in hippocampus ([4]; all conditions tested): remained unaltered
- MAP2 dendrite staining in CA1 and CA3 regions of hippocampus of infected mice ([4]; intranasal insulin daily for 9 days, three mice per variable): levels similar to uninfected mice
- downmodulation of fourteen genes in brains of EcoHIV-infected mice [5]: fully reversed
- energy metabolism in mouse brain [6]: increases energy metabolism in mouse brain
- plasma glucose levels [6]: but not plasma glucose levels
- contextual freezing response time of infected mice (EcoHIV-infected mice [7]): returned the freezing response time of infected mice to that of uninfected animals
- peripheral virus burdens after discontinuation of insulin treatment (EcoHIV; EcoHIV + insulin/disc group compared with untreated mice): significantly increased
- HIV DNA brain levels, 3 months after infection (EcoHIV; [10]): not significantly affected
- HIV brain burdens, 1 month after infection (EcoHIV; [10]): significantly reduced
- HIV levels in spleen, 1 month after infection (EcoHIV; [10]): no effect
